Consider 39 compounds from ChEMBL document CHEMBL2434847, “Design, synthesis, and structure-activity relationships of novel 6,7-disubstituted-4-phenoxyquinoline derivatives as potential antitumor agents” (Eur J Med Chem, 2013).

Assay [1] has as its system MKN-45. The assay is described as follows: Cytotoxicity against human MKN45 cells after 72 hrs by MTT assay. To be noted: MKN-45, 72 h.
Assay [2] has as its system A549. The assay is described as follows: Cytotoxicity against human A549 cells after 72 hrs by MTT assay. The assay is classed as functional, cell-based. To be noted: A549, 72 h. The essentials:
(§1)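 Cells grown in MEM with 10% FBS; about 4 × 10³ cells per well, preincubated 24 h at 37 °C in 5% CO₂, then exposed to compound for 72 h. Each line tested three times; IC50 is mean of three determinations.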
In general terms: Tetrazolium assays rely on reduction of a dye to a coloured formazan, in cell work by metabolically active cells.

Assay [3] in a line: Cytotoxicity against human U87MG cells after 72 hrs by MTT assay. In kind it is functional, cell-based, U-87MG ATCC. To be noted: U-87 MG. The essentials:
as §1

The test system of assay [4] is HT-29. The assay is described as follows: Cytotoxicity against human HT-29 cells after 72 hrs by MTT assay. Particulars: HT-29, 72 h.
Assay [5] can be described thus: Cytotoxicity against human H460 cells after 72 hrs by MTT assay. To be noted: NCI-H460, 72 h.

Consider `COc1cc2c(Oc3ccc(NC(=O)c4nccc(-c5ccc(F)cc5F)n4)cc3F)ccnc2cc1OCCCN1CCCCC1`, for which the IC50 (commonly the concentration needed to halve the response being measured) in assay [1] stood at 1120 nM; in assay [2], 470 nM; in assay [3], 780 nM; in assay [4], 400 nM; in assay [5], 550 nM.
For `COc1cc2c(Oc3ccc(NC(=O)c4nccc(-c5ccc(C)cc5)n4)cc3F)ccnc2cc1OCCCN1CCN(C)CC1`, the half-inhibitory concentration (IC50) was 340 nM in assay [1], 210 nM in assay [4] and 160 nM in assay [5].
Turning to `COc1cc2c(Oc3ccc(NC(=O)c4nccc(-c5ccc(F)cc5)n4)cc3F)ccnc2cc1OCCCN1CCN(C)CC1`, the IC50 was determined as 90 nM in assay [1]; 680 nM in assay [2]; 910 nM in assay [3]; 42 nM in assay [4]; 63 nM in assay [5].
With `COc1cc2c(Oc3ccc(NC(=O)c4nccc(-c5ccc(F)cc5F)n4)cc3F)ccnc2cc1OCCCN1CCN(C)CC1`, the 50% inhibitory concentration (IC50) in assay [1] is 440 nM; in assay [2], 660 nM; in assay [3] it was 780 nM; in assay [4] it was 480 nM; in assay [5] it was 450 nM.
For the compound `COc1cc2c(Oc3ccc(NC(=O)c4nccc(-c5ccccc5)n4)cc3F)ccnc2cc1OCCCN1CCCC1`, the concentration for half-maximal inhibition (IC50) in assay [1] was determined as 1360 nM; in assay [4] it was 390 nM; in assay [5], 1120 nM.
As to `COc1cc2c(Oc3ccc(NC(=O)c4nccc(-c5ccc(C)cc5)n4)cc3F)ccnc2cc1OCCCN1CCCC1`, the values for the half-inhibitory concentration (IC50) in assay [1], in assay [4] and in assay [5] were 240 nM, 670 nM and 440 nM, respectively.
Turning to `COc1cc2c(Oc3ccc(NC(=O)c4nccc(-c5ccc(F)cc5)n4)cc3F)ccnc2cc1OCCCN1CCCC1`, the IC50 in assay [1] was determined as 490 nM; in assay [2], 990 nM; in assay [3], 1130 nM; in assay [4], 160 nM; in assay [5] it was 300 nM.
For `COc1cc2c(Oc3ccc(NC(=O)c4cc(-c5ccc(C(F)(F)F)cc5)ccn4)cc3F)ccnc2cc1OCCCN1CCCC1`, the IC50 came out at 260 nM in assay [1], 720 nM in assay [4] and 250 nM in assay [5].
For `COc1ccc(-c2ccnc(C(=O)Nc3ccc(Oc4ccnc5cc(OCCCN6CCCC6)c(OC)cc45)c(F)c3)c2)cc1`, in that order: 150 nM, 350 nM and 200 nM.
For `COc1ccc(-c2ccnc(C(=O)Nc3ccc(Oc4ccnc5cc(OCCCN6CCCC6)c(OC)cc45)c(F)c3)c2)c(OC)c1`, in that order: 740 nM, 630 nM and 520 nM.
On to `COc1cc2c(Oc3ccc(NC(=O)c4cc(-c5ccccc5)ccn4)cc3F)ccnc2cc1OCCCN1CCCCC1`, for which the IC50 in assay [1] was 270 nM; in assay [2] it was 1800 nM; in assay [3] it was 790 nM; in assay [4], 270 nM; in assay [5], 120 nM.
Regarding `COc1cc2c(Oc3ccc(NC(=O)c4cc(-c5ccc(C)cc5)ccn4)cc3F)ccnc2cc1OCCCN1CCCCC1`, the half-inhibitory concentration (IC50) in assay [1] is 1670 nM; in assay [4], 340 nM; in assay [5], 160 nM.
Take `COc1cc2c(Oc3ccc(NC(=O)c4cc(-c5ccc(F)cc5)ccn4)cc3F)ccnc2cc1OCCCN1CCCCC1`: the IC50 in assay [1] stood at 1240 nM; in assay [2], 10100 nM; in assay [3], 12500 nM; in assay [4], 1370 nM; in assay [5] it was 250 nM.
For `COc1cc2c(Oc3ccc(NC(=O)c4cc(-c5ccccc5F)ccn4)cc3F)ccnc2cc1OCCCN1CCCCC1`, the IC50 in assay [1] amounted to 180 nM; in assay [4] it was 320 nM; in assay [5], 130 nM.
Consider `COc1cc2c(Oc3ccc(NC(=O)c4cc(-c5ccc(C(F)(F)F)cc5)ccn4)cc3F)ccnc2cc1OCCCN1CCCCC1`, for which the IC50 in assay [1] was 870 nM; in assay [2], 1640 nM; in assay [3], 1630 nM; in assay [4], 230 nM; in assay [5], 360 nM.
As for `COc1ccc(-c2ccnc(C(=O)Nc3ccc(Oc4ccnc5cc(OCCCN6CCCCC6)c(OC)cc45)c(F)c3)c2)cc1`, the IC50 in assay [1] is 570 nM; in assay [4], 690 nM; in assay [5] it was 200 nM.
In the case of `COc1cc2c(Oc3ccc(NC(=O)c4nccc(-c5ccccc5)n4)cc3F)ccnc2cc1OCCCN1CCOCC1`, the IC50 amounted to 260 nM in assay [1]; 510 nM in assay [2]; 1350 nM in assay [3]; 150 nM in assay [4]; 240 nM in assay [5].
As to `COc1cc2c(Oc3ccc(NC(=O)c4nccc(-c5ccc(C)cc5)n4)cc3F)ccnc2cc1OCCCN1CCOCC1`, the half-maximal inhibitory concentration (IC50) is 310 nM in assay [1]; 2240 nM in assay [2]; 2400 nM in assay [3]; 240 nM in assay [4]; 300 nM in assay [5].
As for `COc1cc2c(Oc3ccc(NC(=O)c4nccc(-c5ccc(F)cc5)n4)cc3F)ccnc2cc1OCCCN1CCOCC1`, the values for the half-inhibitory concentration (IC50) in assay [1], in assay [4] and in assay [5] were 360 nM, 110 nM and 220 nM, respectively.
On the same counts, the results for `COc1cc2c(Oc3ccc(NC(=O)c4nccc(-c5ccc(F)cc5F)n4)cc3F)ccnc2cc1OCCCN1CCOCC1` are 960 nM, 2190 nM and 1030 nM.
As to `COc1cc2c(Oc3ccc(NC(=O)c4nccc(-c5ccccc5)n4)cc3F)ccnc2cc1OCCCN1CCCCC1`, the IC50 is 1030 nM in assay [1], 260 nM in assay [4] and 330 nM in assay [5].
Turning to `COc1cc2c(Oc3ccc(NC(=O)c4nccc(-c5ccc(C)cc5)n4)cc3F)ccnc2cc1OCCCN1CCCCC1`, the IC50 in assay [1] is 580 nM; in assay [2], 900 nM; in assay [3], 1140 nM; in assay [4], 620 nM; in assay [5], 230 nM.
Turning to `COc1cc2c(Oc3ccc(NC(=O)c4nccc(-c5ccc(F)cc5)n4)cc3F)ccnc2cc1OCCCN1CCCCC1`, the results for the 50% inhibitory concentration (IC50) in assay [1], in assay [4] and in assay [5] were 930 nM, 120 nM and 240 nM, respectively.
With `COc1cc2c(Oc3ccc(NC(=O)c4cc(-c5ccc(C(F)(F)F)cc5)ccn4)cc3F)ccnc2cc1OCCCN1CCN(C)CC1`, the half-inhibitory concentration (IC50) in assay [1] turned out to be 330 nM; in assay [4], 200 nM; in assay [5], 160 nM.
Take `COc1ccc(-c2ccnc(C(=O)Nc3ccc(Oc4ccnc5cc(OCCCN6CCN(C)CC6)c(OC)cc45)c(F)c3)c2)cc1`: the IC50 worked out at 250 nM in assay [1], 390 nM in assay [4] and 370 nM in assay [5].
For `COc1ccc(-c2ccnc(C(=O)Nc3ccc(Oc4ccnc5cc(OCCCN6CCN(C)CC6)c(OC)cc45)c(F)c3)c2)c(OC)c1`, in that order: 330 nM, 420 nM and 430 nM.
On the same counts, the results for `COc1cc2c(Oc3ccc(NC(=O)c4cc(-c5ccccc5C)ccn4)cc3F)ccnc2cc1OCCCN1CCOCC1` are 1140 nM, 1050 nM and 2130 nM.
For `COc1cc2c(Oc3ccc(NC(=O)c4cc(-c5ccc(F)cc5)ccn4)cc3F)ccnc2cc1OCCCN1CCOCC1`, in that order: 870 nM, 1000 nM and 1870 nM.
For the compound `COc1cc2c(Oc3ccc(NC(=O)c4cc(-c5ccccc5F)ccn4)cc3F)ccnc2cc1OCCCN1CCOCC1`, the 50% inhibitory concentration (IC50) in assay [1] is 1310 nM; in assay [2], 3990 nM; in assay [3], 3030 nM; in assay [4] it was 400 nM; in assay [5], 680 nM.
As to `COc1cc2c(Oc3ccc(NC(=O)c4cc(-c5ccc(C(F)(F)F)cc5)ccn4)cc3F)ccnc2cc1OCCCN1CCOCC1`, the figures for the IC50 in assay [1], in assay [4] and in assay [5] were 78800 nM, 5070 nM and 52700 nM, respectively.
For `COc1ccc(-c2ccnc(C(=O)Nc3ccc(Oc4ccnc5cc(OCCCN6CCOCC6)c(OC)cc45)c(F)c3)c2)cc1`, in that order: 1150 nM, 1340 nM and 3120 nM.
In the case of `COc1ccc(-c2ccnc(C(=O)Nc3ccc(Oc4ccnc5cc(OCCCN6CCOCC6)c(OC)cc45)c(F)c3)c2)c(OC)c1`, the figures for the half-maximal inhibitory concentration (IC50) in assay [1], in assay [4] and in assay [5] were 6680 nM, 1530 nM and 12700 nM, respectively.
Consider `COc1cc2c(Oc3ccc(NC(=O)c4cc(-c5ccccc5)ccn4)cc3F)ccnc2cc1OCCCN1CCCC1`, for which the 50% inhibitory concentration (IC50) in assay [1] turned out to be 210 nM; in assay [2], 1580 nM; in assay [3] it was 1010 nM; in assay [4], 120 nM; in assay [5] it was 130 nM.
Consider `COc1cc2c(Oc3ccc(NC(=O)c4cc(-c5ccc(C)cc5)ccn4)cc3F)ccnc2cc1OCCCN1CCCC1`, for which the 50% inhibitory concentration (IC50) was 440 nM in assay [1]; 1060 nM in assay [2]; 560 nM in assay [3]; 350 nM in assay [4]; 160 nM in assay [5].
On to `COc1cc2c(Oc3ccc(NC(=O)c4cc(-c5ccccc5C)ccn4)cc3F)ccnc2cc1OCCCN1CCCC1`, for which the IC50 was 440 nM in assay [1], 1150 nM in assay [4] and 420 nM in assay [5].
Turning to `COc1cc2c(Oc3ccc(NC(=O)c4cc(-c5ccc(F)cc5)ccn4)cc3F)ccnc2cc1OCCCN1CCCC1`, the IC50 in assay [1] stood at 350 nM; in assay [2] it was 1800 nM; in assay [3] it was 1780 nM; in assay [4], 430 nM; in assay [5] it was 370 nM.
On the same counts, the results for `COc1cc2c(Oc3ccc(NC(=O)c4cc(-c5ccccc5F)ccn4)cc3F)ccnc2cc1OCCCN1CCCC1` are 230 nM, 430 nM, 610 nM, 230 nM and 140 nM.
On to `COc1cc2c(Oc3ccc(NC(=O)c4cc(-c5ccc(F)cc5)ccn4)cc3F)ccnc2cc1OCCCN1CCN(C)CC1`, for which the IC50 in assay [1] was found to be 510 nM; in assay [4], 1460 nM; in assay [5] it was 430 nM.
On to `COc1cc2c(Oc3ccc(NC(=O)c4cc(-c5ccccc5F)ccn4)cc3F)ccnc2cc1OCCCN1CCN(C)CC1`, for which the IC50 worked out at 150 nM in assay [1], 220 nM in assay [4] and 140 nM in assay [5].
